Non-standard residues stand in square brackets, D forms with d. Residues, ends and D or L forms follow the SMILES beside them. *: point of attachment. Dolaproine = CO[C@@H]([C@@H]1CCCN1)[C@@H](C)C(=O)O; Dil = CC[C@H](C)[C@H](NC)[C@@H](CC(=O)O)OC; X1 = C[C@@H](N*)[C@@H](O)c1ccccc1; NMeV = CN[C@H](C(=O)O)C(C)C Bounds are passed on as bounds.

Series [1] can be described thus: Linker stability assay in PBS. Format: physicochemical. The settings on record: pH 7.4.
Another series is described as follows: Dose escalation study. To be noted: female, athymic Balb/c nu/nu, mouse, in vivo. On the set-up: species or system Balb/c nu/nu mice. In short, it runs like this: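 Escalating doses (250 or 500 nmol/Kg) were given as five injections on five consecutive days to […] female athymic Balb/c nu/nu mice aged 8–10 weeks. An acetazolamide-targeted prodrug was compared with an untargeted analogue, with three mice per group.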

The nature of series [2]: Linker stability assay in mouse serum. Format: in vitro ADME.
The subject of series [3] is SKRC-52 xenografts. The experiment in a line: Therapy experiments in mice bearing subcutaneous SKRC-52 tumors. To be noted: 250 nmol/Kg, ten daily administrations. Format: in vivo, Balb/c nu/nu mice.
Series [4] concerns CAIX-expressing SKRC-52 cells. The experiment in a line: In vitro cytotoxicity assay. Format: cell-based, human. To be noted: read-out: IC50 (cytotoxicity), 72 h, 37 °C, MTS.
Series [5] deals with SKRC-52 xenografts. The settings on record: cited from earlier work.

The compound `CC[C@H](C)[C@@H]([C@@H](CC(=O)N1CCC[C@H]1[C@H](OC)[C@@H](C)C(=O)N[C@H](C)[C@@H](O)c1ccccc1)OC)N(C)C(=O)[C@@H](NC(=O)[C@H](C(C)C)N(C)C(=O)OCc1ccc(NC(=O)[C@H](CCCNC(N)=O)NC(=O)[C@@H](NC(=O)CCCCCN2C(=O)CC(SC[C@H](NC(=O)[C@H](CC(=O)O)NC(=O)[C@H](CCCNC(=N)N)NC(=O)[C@H](CC(=O)O)NC(=O)CCCCn3cc(CCCC(=O)Nc4nnc(S(N)(=O)=O)s4)nn3)C(=O)O)C2=O)C(C)C)cc1)C(C)C` (some centres unmarked) [Compound 4a] had a half-life at 100 μg/ml in series [1] above 48 h. In the series “Dose escalation study”, this compound showed an MTD at 5 days of 0.5 µmol/kg. Further, in series [2] (degradation profile in mouse serum), the “main release product (mass spectrometric analysis)” value is “free MMAE”. Also, in series [2] (mouse serum, 37 °C, 6 hours, LC-MS), the “conjugate intact after 6 hours in mouse serum” value is above 70%. The same compound showed a half-life in series [2] (mouse, mouse serum) of around 7 h. For the same compound, in the series with SKRC-52 xenografts [3], the “acute toxicity and body weight” value is “no acute toxicity and no significant weight loss”; the durable complete response result is recorded as “One out of five”.

In the case of `CC[C@H](C)[C@@H]([C@@H](CC(=O)N1CCC[C@H]1[C@H](OC)[C@@H](C)C(=O)N[C@H](C)[C@@H](O)c1ccccc1)OC)N(C)C(=O)[C@@H](NC(=O)[C@@H](NC)C(C)C)C(C)C` [MMAE, monomethyl auristatin E] (H-[NMeV]V[Dil][Dolaproine]-X1), the IC50 in series [4] amounted to 1.5 nM.

Turning to `COc1cccc2c1C(=O)c1c(O)c3c(c(O)c1C2=O)C[C@@](O)(C(=O)CO)C[C@@H]3O[C@H]1C[C@H]2[C@H](O[C@@H]3[C@@H](OC)OCCN32)[C@H](C)O1` [PNU-159682], the IC50 in series [4] was determined as 0.16 nM.

Consider `CNC(=O)c1cc(Oc2ccc(NC(=O)Nc3ccc(Cl)c(C(F)(F)F)c3)cc2)ccn1` [sorafenib], for which the “activity against SKRC-52 tumors” value with SKRC-52 xenografts [5] is on record as “did not display any detectable activity”.

On to `CCN(CC)CCNC(=O)c1c(C)[nH]c(/C=C2\C(=O)Nc3ccc(F)cc32)c1C` [sunitinib], for which the “activity against SKRC-52 tumors” value in the series on SKRC-52 xenografts [5] is listed as “did not display any detectable activity”.

As a reminder, the half-life is the time needed for the level to fall by half in the phase considered. Read a high half-life as slow decline. As usually defined, the IC50 is the concentration at which inhibition is half-maximal.

Values taken from article PMC5214883 (Molecular cancer therapeutics, 2016).
